From ChEMBL document CHEMBL1221405, “Chlorinated iridoid glucosides from Veronica longifolia and their antioxidant activity” (J Nat Prod, 2010)
Converted amounts (≈) assume the structure as drawn.

Tests used:
Format in all cases: functional
[1] = Antioxidant activity assessed as superoxide radical scavenging activity by NBT method
How it was run: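 Alkaline DMSO method (modified Kunchandy and Rao). Samples in DMSO were mixed with NBT (1 mg/mL in DMSO). Alkaline DMSO (DMSO with 5 mM NaOH in water) was added to give the final mixture. Absorbance was read at 560 nm.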

[2] = Antioxidant activity assessed as nitric oxide scavenging activity after 150 mins by Griess assay
How it was run: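 Serially diluted samples were mixed with an equal volume of 10 mM sodium nitroprusside in PBS and incubated under light at room temperature for 150 min. After 10 min, nitrite chromophore absorbance was read at 577 nm.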

[3] = tested on: Radical scavenging activity; test: Antioxidant activity assessed as DPPH radical scavenging activity after 30 mins
How it was run: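 Compounds in MeOH at various concentrations were added to DPPH in MeOH (80 µg/mL). After 30 min, remaining DPPH was read by absorbance at 520 nm. Scavenging was calculated against a blank (100%) holding only DPPH and solvent.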

| Structure (SMILES) | IC50 [1] [µg/mL] | IC50 [2] [µg/mL] | IC50 [3] [µg/mL] |
| --- | --- | --- | --- |
| O=C1O[C@H]([C@@H](O)CO)C(O)=C1O [ASCORBIC ACID] | 13 (≈ 73.8 µM) | > 1000 | < 10 |
| O=C(/C=C/c1ccc(O)c(O)c1)O[C@H]1[C@@H]2C=CO[C@@H](O[C@H]3O[C@@H](CO)[C@H](O)[C@@H](O)[C@@H]3O)[C@@H]2[C@](O)(CO)[C@@H]1Cl [LONGIFOLIOSIDE B] | 199 (≈ 355 µM) | 285 (≈ 508 µM) | 19 (≈ 33.9 µM) |
| O=C(O[C@H]1[C@@H]2C=CO[C@@H](O[C@H]3O[C@@H](CO)[C@H](O)[C@@H](O)[C@@H]3O)[C@@H]2[C@](O)(CO)[C@@H]1Cl)c1ccc(O)c(O)c1 [LONGIFOLIOSIDES A] | 92 (≈ 172 µM) | 149 (≈ 279 µM) | 27 (≈ 50.5 µM) |
| O=c1c(O)c(-c2ccc(O)c(O)c2)oc2cc(O)cc(O)c12 [QUERCETIN] | 68 (≈ 225 µM) | 96 (≈ 318 µM) | < 10 |
